# Shown are actives, neighbours in structure and some others; about 4.1% of the full set was active somewhere.
# KCNK3 inh: human KCNK3 channel inhibition, primary screen; AID 602410; 0.84% of 340,000 active; B-score at 10 µM; CHO-KCNK3 thallium flux, FluxOR fluorescence; stronger effect = lower value; O14649;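 active = B-score under library mean minus 4 SD, starting fluorescence ratio at most library mean plus 5 SD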;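 also: more negative B-score means stronger inhibition of thallium flux through KCNK3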
# Cl transport mod: modulates chloride dependent transport by human KCC2; Q9H2X9; KCC2 cells, thallium flux FluoZin-2 fluorescence; B-score of Tl+ flux slope (higher = more flux/activation; lower = inhibition) at 10 µM; 2.2% of 190,000 active; AID 1456;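 active = thallium flux slope and its plate-corrected score both differing from the plate sample mean at a set confidence after two filtering rounds, in either direction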;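 also: slope of fluorescence scaled to starting intensity during 10 to 20 s after thallium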
# hERG rescue: hERG (human) protection from proarrhythmic block. 0.51% of 310,000 active. CHO-hERG, FluxOR thallium flux, dofetilide IC70 present. Q12809. activation (rescue from dofetilide block), less the hit threshold, % at 10 µM;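 active = activation above the mean of controls blocked by dofetilide plus 5 SD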;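 also: thallium influx through hERG after potassium depolarization seen as dye fluorescence rise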
# KCNQ1 act: potentiates or activates the human KCNQ1 potassium channel | CHO-K1 KCNQ1, thallium flux FluxOR fluorescence; stronger effect = higher value | AID 2648 | P51787 | 0.35% of 310,000 active | B-score at 10 µM;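 active = fluorescence ratio B-score, a plate-corrected score, at least three library SD, with initial intensity B-score within 5 SD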
#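 assay system = CHO-K1 cells stably expressing KCNQ1 | medium = assay buffer, equal DMSO in all wells | timing = 37 °C overnight plating, 90-min dark dye load, 20-min compound pretreatment | measured by = kinetic FluxOR thallium fluorescence, 10-s 1-Hz baseline, 110-s post-stimulus read | measure = fluorescence change relative to baseline, converted to B score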
# KCNK9 block: blocks the human KCNK9 two-pore domain potassium channel; 1.2% of 310,000 active; AID 488922; B-score at 10 µM; HEK293 KCNK9, FluxOR thallium flux fluorescence; stronger effect = lower value; Q9NPC2;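 active = ratio B-score over 3 SD below the library mean, with starting fluorescence within 5 SD of its mean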;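 also: negative B-score means less thallium flux so channel inhibition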
# KCNQ1 block: blocks the human KCNQ1 potassium channel. B-score at 10 µM. AID 2642. 1.3% of 310,000 active. CHO-K1 KCNQ1, FluxOR thallium flux fluorescence; stronger effect = higher value. P51787;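 active = compounds whose thallium flux B-score, printed positive for inhibition, exceeds three library SD while starting fluorescence stays within three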;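 also: channel opened by potassium depolarization with thallium stimulus after 20 min compound exposure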
# KCNK9 block conf: human KCNK9 inhibitor confirmation. inhibition, % at 10 µM. AID 492992. shares compounds with KCNK9 block. HEK293 KCNK9 cells, FluxOR thallium flux fluorescence. 43% of 4,900 active;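 active = thallium signal inhibited by more than 5 SD of the compound-free buffer control wells, on both duplicate plates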
# Kir2-1 spec: selectivity of KCNK9 modulators against mouse Kir2.1 | shares compounds with KCNK9 block | Kir2.1 cells, FluxOR thallium flux fluorescence | inhibition, % at 10 µM | 4% of 4,900 active;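 active = thallium signal drop more than 5 SD beyond the mean of the no-compound control wells, seen in both duplicate plates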;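 also: signal is fluorescence rise after thallium addition divided by baseline fluorescence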
# Target sequence (P35561 whole entry, looked up): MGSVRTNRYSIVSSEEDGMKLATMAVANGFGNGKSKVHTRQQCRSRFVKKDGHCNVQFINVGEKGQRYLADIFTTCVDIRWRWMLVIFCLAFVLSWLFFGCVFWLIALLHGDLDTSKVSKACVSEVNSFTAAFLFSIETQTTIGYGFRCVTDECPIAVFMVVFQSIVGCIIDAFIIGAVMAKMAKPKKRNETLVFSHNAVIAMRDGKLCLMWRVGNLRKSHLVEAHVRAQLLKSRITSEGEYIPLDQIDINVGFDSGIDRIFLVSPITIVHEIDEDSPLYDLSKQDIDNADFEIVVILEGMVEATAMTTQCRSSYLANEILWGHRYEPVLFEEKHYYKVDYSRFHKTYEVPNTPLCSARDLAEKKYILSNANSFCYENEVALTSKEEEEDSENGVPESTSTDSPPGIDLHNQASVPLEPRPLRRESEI
# KCNK9 uninduced: non-induced cell nonspecific activity of KCNK9 modulators; AID 492997; 40% of 4,900 active; non-induced KCNK9-HEK293, FluxOR thallium flux; shares compounds with KCNK9 block; inhibition, % at 10 µM;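 active = thallium signal drop beyond 5 SD of the untreated control mean, on both duplicate plates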
# KCNK3 confirm: human KCNK3 channel inhibition, confirmation assay. shares compounds with KCNK3 inh. CHO-KCNK3 thallium flux, FluxOR fluorescence; 0% buffer, 100% carvedilol maximal block. ratio percent of control, % at 10 µM. 99% of 2,400 active. AID 651638;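 active = ratio percent of control, averaged over triplicates, above buffer control mean plus 5 SD, cut at about 64% in these data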;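 also: ratio is the fluorescence rise from min to max over baseline after thallium stimulus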
# KCNK3 noninduced: counter-screen for KCNK3 inhibitors: effect in non-induced cells; shares compounds with KCNK3 inh; non-induced KCNK3 parental cells, FluxOR thallium flux; stronger effect = lower value; thallium flux ratio (lower = more inhibition) at 10 µM; 40% of 2,400 active; AID 651747;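 active = thallium flux ratio, averaged over three wells, more than 5 SD below the buffer control mean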;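 also: host cells are CHO cells without KCNK3 induction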
# Hits are given with their value; 0 = inactive; - = no result shown.
SMILES,KCNK3 inh,Cl transport mod,hERG rescue,KCNQ1 act,KCNK9 block,KCNQ1 block,KCNK9 block conf,Kir2-1 spec,KCNK9 uninduced,KCNK3 confirm,KCNK3 noninduced
CC1=NN(C(=O)CSCc2ccccc2)C(O)(c2ccc(Cl)cc2)C1 (stereo not drawn),-13,0,0,0,-13,0,62%,0,34%,98,0
CCCS(=O)(=O)c1ccc(COC(=O)Cc2ccc([N+](=O)[O-])cc2)cc1,0,-,0,0,0,0,-,-,-,-,-
Cc1cc(C)cc(C(=O)NC(=S)Nc2ccc(Cc3ccncc3)cc2)c1,-10,0,0,0,0,0,0,0,0,98,0
Cc1ccc(N=Nc2c(O)ccc3n[nH]nc23)cc1,0,0,0,0,0,0,0,0,0,-,-
O=C(/C=C/c1cccc(C(F)(F)F)c1)Nc1cccc(C(F)(F)F)c1,-10.8,-,0,0,0,9,0,0,0,107.0,0.15
COc1ccccc1C(C)Nc1nc(-c2cccnc2)nc2ccccc12 (stereo not drawn),-11,-,0,0,0,0,-,-,-,125,0
Cc1ccc(C23CC4CC(CC(C(=O)N5CCN(C)CC5)(C4)C2)C3)cc1,0,0,0,0,0,0,-,-,-,-,-
COc1ccc(/C=N/NC(=O)c2ccoc2C)cc1COc1c(C)cccc1C,-12.8,0,0,0,-11.4,12,47.5%,0,0,113.0,0.138
COc1ccc(/C=C2\COc3ccccc3C2=O)c(OC)c1,-9.6,-,0,0,0,0,-,-,-,121,0
CCCn1c(SCC#N)nc2c(c1=O)C1(CCCC1)Cc1ccccc1-2,-10,-,0,0,-9.9,0,52%,0,29%,95,0
N/C(Cc1ccc([N+](=O)[O-])cc1)=N\OC(=O)C(c1ccccc1)c1ccccc1,-9.6,-,0,0,-10,0,34%,0,40%,126,0
CSCCC(NC(=O)c1ccccc1)C(=O)NNC(=O)c1ccccc1 (stereo not drawn),0,-,-,-,-,-,-,-,-,-,-
CC(=O)Nc1sc(C)c(C)c1C(=O)OCCOc1ccccc1,-11,-,0,0,-13,0,46%,0,46%,125,0.13
CCN(Cc1ccccc1)C(c1cccc(C#N)c1)c1nnnn1C(C)(C)C (stereo not drawn),-9.25,0,0,0,-14.1,0,64.5%,0,43.0%,101.7,0
CCOC(=O)c1ccc(NC(=O)c2cccc3c2C(=O)N(CC2CCCO2)C3)cc1 (stereo not drawn),-9.3,-,0,0,-8.6,0,64%,0,0,131,0.13
Cc1ccc(S(=O)CCNC(=O)Cc2ccccc2)cc1 (stereo not drawn),0,0,0,0,0,0,-,-,-,-,-
COc1cccc(C2CC(=O)N3CN(c4cccc(Cl)c4C)CSC3=C2C#N)c1OC (stereo not drawn),0,-,0,0,0,0,0,0,0,-,-
CCOC(=O)c1ccc(Oc2nc(SC)nc(N(C)C)n2)cc1,-9.8,0,0,0,-8.8,0,48%,0,42%,103,0
COc1ccc2ccccc2c1CN1CCN(Cc2ccccc2)CC1,0,0,0,0,0,0,0,0,0,-,-
O=S(=O)(O)c1cccc2c(N=Nc3ccc(O)c4ncccc34)cccc12,0,-,0,0,0,0,-,-,-,-,-
COCCn1c(SCC(=O)N2CCCCC2)nc2cccnc21,0,0,0,0,0,0,-,-,-,-,-

# Compound activity: PubChem BioAssay, several laboratories
